One may read the Kp as tissue or fluid exposure divided by exposure in the circulation.

Consider 28 compounds from ChEMBL document CHEMBL4308921, “Structure-Activity Relationships of Central Nervous System Penetration by Fatty Acid Amide Hydrolase (FAAH)-Targeted Thyromimetic Prodrugs” (ACS Med Chem Lett, 2019).

A short description of data set [1]: Prodrug activation in C57BL/6 mouse brain assessed as FAAH-mediated sobetirome formation at 3.05 umol/kg, ip after 1 hr by LC-MS/MS analysis. Format: organism-based. Conditions: in vivo.
The nature of data set [2]: Prodrug activation in C57BL/6 mouse serum assessed as FAAH-mediated sobetirome formation at 3.05 umol/kg, ip after 1 hr by LC-MS/MS analysis. Conditions: in vivo. The format is organism-based.
In data set [3] the target is T1, Fatty-acid amide hydrolase 1 (Homo sapiens, UniProt O00519).
T1 sequence (O00519 whole entry): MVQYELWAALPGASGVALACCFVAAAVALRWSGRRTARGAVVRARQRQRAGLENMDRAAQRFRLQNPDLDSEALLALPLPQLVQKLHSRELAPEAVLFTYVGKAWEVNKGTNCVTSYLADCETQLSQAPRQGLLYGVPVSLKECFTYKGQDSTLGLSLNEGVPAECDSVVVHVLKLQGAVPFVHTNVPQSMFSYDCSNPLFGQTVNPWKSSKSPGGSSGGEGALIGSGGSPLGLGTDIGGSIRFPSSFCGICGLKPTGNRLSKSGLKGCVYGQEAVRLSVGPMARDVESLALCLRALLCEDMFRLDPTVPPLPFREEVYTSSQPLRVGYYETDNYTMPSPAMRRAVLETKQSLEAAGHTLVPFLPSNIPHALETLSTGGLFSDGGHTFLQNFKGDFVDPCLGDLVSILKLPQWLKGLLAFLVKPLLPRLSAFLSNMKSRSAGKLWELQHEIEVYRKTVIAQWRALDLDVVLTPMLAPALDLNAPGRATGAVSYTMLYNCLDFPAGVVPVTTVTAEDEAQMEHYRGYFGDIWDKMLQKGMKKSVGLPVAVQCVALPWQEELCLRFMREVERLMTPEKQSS
Briefly: Prodrug activation in COS7 cells overexpressing human FAAH assessed as FAAH-mediated sobetirome formation by measuring compound hydrolysis rate at 100 uM by LC-MS/MS analysis. Format: cell-based. The procedure, abridged:
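Hydrolysis kinetics were measured in homogenate of COS-7 cells overexpressing human FAAH, with prodrug substrate at 100 µM. Rate is given as nmol mg-1 min-1, mean ± SEM, n = 3.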

Data set [4] can be described thus: Brain to serum permeability coefficient, Kp of the compound in C57BL/6 mouse assessed as sobetirome level at 3.05 umol/kg, ip after 1 hr by LC-MS/MS analysis. Format: ADME, organism-based.

Regarding `Cc1cc(OCC(=O)NCc2ccccc2)cc(C)c1Cc1ccc(O)c(C(C)C)c1`, the Drug uptake in data set [1] was 15.7 ng/g; in data set [2], 15.2 ng/g. Moreover, the Drug metabolism in data set [3] came out at 1.7 nmol/mg/min. For the same compound, the concentration ratio (Kp) in data set [4] stood at 0.95.

As to `Cc1cc(OCC(=O)NCCF)cc(C)c1Cc1ccc(O)c(C(C)C)c1`, the Drug uptake in data set [1] is given as 107.1 ng/g; in data set [2] it was 64.2 ng/g. The Drug metabolism in data set [3] was 3.5 nmol/mg/min. Further, in data set [4], the Kp is 1.7.

As to `Cc1cc(OCC(=O)NCC(C)O)cc(C)c1Cc1ccc(O)c(C(C)C)c1` (configuration not stated), the Drug uptake is listed as 38.7 ng/g in data set [1] and 55.7 ng/g in data set [2]. The Drug metabolism in data set [3] stood at 3.6 nmol/mg/min. Also, in data set [4], the concentration ratio (Kp) is on record as 0.72.

For `CCCNC(=O)COc1cc(C)c(Cc2ccc(O)c(C(C)C)c2)c(C)c1`, the figures for the Drug uptake in data set [1] and in data set [2] were 20.2 ng/g and 16.9 ng/g, respectively. In addition, the Drug metabolism in data set [3] was found to be 2.6 nmol/mg/min. Besides, in data set [4], the Kp was determined as 1.15.

Consider `Cc1cc(OCC(=O)NCCO)cc(C)c1Cc1ccc(O)c(C(C)C)c1`, for which the Drug uptake in data set [1] came to 25.5 ng/g; in data set [2] it was 66.8 ng/g. The Drug metabolism in data set [3] is 4.8 nmol/mg/min. Also, the concentration ratio (Kp) in data set [4] came to 0.37.

As for `Cc1cc(OCC(=O)NO)cc(C)c1Cc1ccc(O)c(C(C)C)c1`, the values for the Drug uptake in data set [1] and in data set [2] were 2.8 ng/g and 127.7 ng/g, respectively. For the same compound, in data set [3], the Drug metabolism came to 4.9 nmol/mg/min. In data set [4], the Kp came out at 0.03.

For the compound `Cc1cc(OCC(=O)NCCc2ccc(O)c(O)c2)cc(C)c1Cc1ccc(O)c(C(C)C)c1`, the Drug uptake in data set [1] is given as 7.4 ng/g; in data set [2] it was 4.9 ng/g. In addition, the Drug metabolism in data set [3] stood at 0.8 nmol/mg/min. The Kp in data set [4] is listed as 0.94.

Take `CONC(=O)COc1cc(C)c(Cc2ccc(O)c(C(C)C)c2)c(C)c1`: the results for the Drug uptake in data set [1] and in data set [2] were 8.4 ng/g and 209.7 ng/g, respectively. For the same compound, the Drug metabolism in data set [3] is reported as 4.1 nmol/mg/min. Further, the Kp in data set [4] turned out to be 0.04.

In the case of `Cc1cc(OCC(=O)NCC#N)cc(C)c1Cc1ccc(O)c(C(C)C)c1`, the figures for the Drug uptake in data set [1] and in data set [2] were 59.9 ng/g and 107.7 ng/g, respectively. For the same compound, in data set [3], the Drug metabolism was 5 nmol/mg/min. The concentration ratio (Kp) in data set [4] is on record as 0.57.

Turning to `Cc1cc(OCC(=O)NC(C)CO)cc(C)c1Cc1ccc(O)c(C(C)C)c1` (configuration not stated), the Drug uptake was 22.3 ng/g in data set [1] and 33.7 ng/g in data set [2]. Moreover, the Drug metabolism in data set [3] amounted to 4.5 nmol/mg/min. Further, in data set [4], the Kp came to 0.69.

In the case of `Cc1cc(OCC(=O)NCCS(=O)(=O)[O-])cc(C)c1Cc1ccc(O)c(C(C)C)c1.[Na+]`, the Drug uptake in data set [1] was 7.1 ng/g; in data set [2], 45.7 ng/g. In data set [3], the Drug metabolism was determined as 8.9 nmol/mg/min. For the same compound, in data set [4], the concentration ratio (Kp) is 0.18.

Regarding `Cc1cc(OCC(=O)NC2COC2)cc(C)c1Cc1ccc(O)c(C(C)C)c1`, the Drug uptake in data set [1] came out at 79.2 ng/g; in data set [2], 110.6 ng/g. Further, the Drug metabolism in data set [3] came out at 3.7 nmol/mg/min. Further, the concentration ratio (Kp) in data set [4] was 0.75.

As for `Cc1cc(OCC(=O)NCCNS(C)(=O)=O)cc(C)c1Cc1ccc(O)c(C(C)C)c1`, the Drug uptake in data set [1] turned out to be 1.6 ng/g; in data set [2] it was 26.2 ng/g. For the same compound, in data set [3], the Drug metabolism is listed as 2.4 nmol/mg/min. Further, in data set [4], the Kp was determined as 0.06.

`Cc1cc(OCC(N)=O)cc(C)c1Cc1ccc(O)c(C(C)C)c1`: the Drug uptake in data set [1] was 93.9 ng/g; in data set [2], 79.5 ng/g. Moreover, the Drug metabolism in data set [3] stood at 4.7 nmol/mg/min. The Kp in data set [4] is on record as 1.17.

In the case of `Cc1cc(OCC(=O)NC(CO)CO)cc(C)c1Cc1ccc(O)c(C(C)C)c1`, the Drug uptake in data set [1] is given as 2.6 ng/g; in data set [2], 98 ng/g. Besides, the Drug metabolism in data set [3] turned out to be 3.7 nmol/mg/min. Besides, in data set [4], the Kp turned out to be 0.03.

As for `CCNC(=O)COc1cc(C)c(Cc2ccc(O)c(C(C)C)c2)c(C)c1`, the Drug uptake in data set [1] came out at 58.2 ng/g; in data set [2] it was 21.5 ng/g. The Drug metabolism in data set [3] is on record as 3.4 nmol/mg/min. For the same compound, the partition ratio (Kp) in data set [4] was 2.74.

With `Cc1cc(OCC(=O)Nc2cccc(O)c2)cc(C)c1Cc1ccc(O)c(C(C)C)c1`, the Drug uptake in data set [1] amounted to 12.8 ng/g; in data set [2], 325.7 ng/g. Besides, in data set [3], the Drug metabolism worked out at 10.1 nmol/mg/min. For the same compound, the Kp in data set [4] was determined as 0.04.

On to `Cc1cc(OCC(=O)Nc2ccccc2O)cc(C)c1Cc1ccc(O)c(C(C)C)c1`, for which the Drug uptake in data set [1] came to 7.4 ng/g; in data set [2], 174.7 ng/g. Also, the Drug metabolism in data set [3] is given as 1.4 nmol/mg/min. Besides, the Kp in data set [4] came to 0.04.

Consider `Cc1cc(OCC(=O)NCC(F)(F)F)cc(C)c1Cc1ccc(O)c(C(C)C)c1`, for which the Drug uptake in data set [1] is 59.4 ng/g; in data set [2], 80.2 ng/g. The Drug metabolism in data set [3] was 4.8 nmol/mg/min. Further, the Kp in data set [4] amounted to 0.76.

On to `C#CCNC(=O)COc1cc(C)c(Cc2ccc(O)c(C(C)C)c2)c(C)c1`, for which the results for the Drug uptake in data set [1] and in data set [2] were 59.5 ng/g and 59.4 ng/g, respectively. Also, in data set [3], the Drug metabolism is reported as 3.2 nmol/mg/min. In addition, the concentration ratio (Kp) in data set [4] is given as 0.99.

In the case of `Cc1cc(OCC(=O)NC2CC2)cc(C)c1Cc1ccc(O)c(C(C)C)c1`, the values for the Drug uptake in data set [1] and in data set [2] were 58 ng/g and 23.8 ng/g, respectively. Moreover, the Drug metabolism in data set [3] came to 3.2 nmol/mg/min. In addition, in data set [4], the Kp is 2.49.

Turning to `Cc1cc(OCC(=O)NCC(F)F)cc(C)c1Cc1ccc(O)c(C(C)C)c1`, the Drug uptake in data set [1] is 125.4 ng/g; in data set [2] it was 128.8 ng/g. Further, the Drug metabolism in data set [3] amounted to 3.4 nmol/mg/min. Also, in data set [4], the concentration ratio (Kp) was found to be 1.04.

Consider `Cc1cc(OCC(=O)NN)cc(C)c1Cc1ccc(O)c(C(C)C)c1`, for which the Drug uptake in data set [1] is 68.2 ng/g; in data set [2], 199.5 ng/g. For the same compound, in data set [3], the Drug metabolism is reported as 3.8 nmol/mg/min. In data set [4], the Kp stood at 0.58.

For `Cc1cc(OCC(=O)NCCc2ccccc2)cc(C)c1Cc1ccc(O)c(C(C)C)c1`, the Drug uptake in data set [1] was 11.3 ng/g; in data set [2], 8.6 ng/g. In addition, the Drug metabolism in data set [3] was 1 nmol/mg/min. Besides, the concentration ratio (Kp) in data set [4] is on record as 1.31.

As to `Cc1cc(OCC(=O)NCCN)cc(C)c1Cc1ccc(O)c(C(C)C)c1`, the Drug uptake in data set [1] was determined as 0.8 ng/g; in data set [2], 6.9 ng/g. Further, the Drug metabolism in data set [3] was 5.6 nmol/mg/min. For the same compound, in data set [4], the Kp turned out to be 0.07.

With `C=CCNC(=O)COc1cc(C)c(Cc2ccc(O)c(C(C)C)c2)c(C)c1`, the Drug uptake is 33.4 ng/g in data set [1] and 25.4 ng/g in data set [2]. The Drug metabolism in data set [3] stood at 3.6 nmol/mg/min. In addition, the Kp in data set [4] amounted to 1.23.

Take `Cc1cc(OCC(=O)N(C)C)cc(C)c1Cc1ccc(O)c(C(C)C)c1`: the Drug uptake in data set [1] is listed as 32.2 ng/g; in data set [2], 10.4 ng/g. The Drug metabolism in data set [3] is reported as 4.3 nmol/mg/min. Besides, the concentration ratio (Kp) in data set [4] came out at 3.17.

As for `Cc1cc(OCC(=O)Nc2cccc(F)c2)cc(C)c1Cc1ccc(O)c(C(C)C)c1`, the Drug uptake in data set [1] is on record as 15.4 ng/g; in data set [2] it was 383.8 ng/g. Besides, the Drug metabolism in data set [3] is given as 2.1 nmol/mg/min. In addition, the Kp in data set [4] was found to be 0.04.
